According to article PMC1390681 (Nucleic Acids Research, 2006):

Key:
NC•SL3 = test: NC–RNA inhibition: ligand added to preformed NC•SL3 complex, ESI-FTMS; format: binding, HIV-1; conditions: for ligand effect on NC•SL3 complex: 0.35–17.5 µM ligand added to preformed complex
NC•SL2 = test: NC–RNA inhibition: ligand added to preformed NC•SL2 complex, ESI-FTMS; format: binding, HIV-1; conditions: 0.35–17.5 µM ligand added to preformed complex
NC•SL4 = test: NC–RNA inhibition: ligand added to preformed NC•SL4 complex, ESI-FTMS; format: binding, HIV-1; conditions: 0.35–17.5 µM ligand added to preformed complex
Outline: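 NC was expressed in E. coli BL21(DE3)-pLysE and purified non-denaturing, with two Zn2+ confirmed by MS. It was mixed equimolar with refolded hairpin (SL4 stem extended by three base pairs) for 15 min at room temperature, forming a 1:1 complex. Ligand (0.35–17.5 µM) was added to ~3.5 µM complex in 100 mM ammonium acetate pH 7.5, then read by negative-ion ESI-FTMS. IC50 at 0.5 fractional occupancy, from competition-isotherm fit, triplicate.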

SL2 = test: Multiplexed binding assay, ternary ligand mixture added to SL2, ESI-FTMS; parameters: species or system HIV-1; conditions: ternary mixture of vancomycin, mitoxantrone and neomycin B; negative control
Outline: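 SL2 hairpin (HIV-1 NL4-3 sequence), desalted in 100 mM ammonium acetate pH 7.5, heated 95°C 3 min, ice-cooled. Equimolar mix of up to three ligands added stepwise to 0.35 µM final RNA, giving 0.35–17.5 µM total ligand. Incubated 15 min at room temperature. Analysed by 2-propanol-assisted nanospray ESI-FTMS (7 T, negative ion). Species quantified from signal intensities divided by charge state.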

SMILES	ligand effect on NC•SL3 complex (NC•SL3)	ligand effect on NC•SL2 complex (NC•SL2)	ligand effect on NC•SL4 complex (NC•SL4)	equivalents of ligand bound to NC•SL3 complex (ternary species) (NC•SL3; 5-fold addition of ligand)	binding to SL2 in multiplexed assay (SL2)
CN(C)[C@@H]1C(O)=C(C(N)=O)C(=O)[C@@]2(O)C(O)=C3C(=O)c4c(O)ccc(Cl)c4[C@@](C)(O)[C@H]3C[C@@H]12 [Chlorotetracycline, chlorotetracycline]	No Effect	No Effect	No Effect	–	–
Cn1cc(NC(=O)c2cc(NC(=O)c3cc(NC=O)cn3C)cn2C)cc1C(=O)NCCC(=N)N [Distamycin A, distamycin A]	–	No Effect	No Effect	–	–
O=C1c2c(O)ccc(O)c2C(=O)c2c(NCCNCCO)ccc(NCCNCCO)c21 [Mitoxantrone, mitoxantrone]	no detectable signs of dissociation	–	–	up to three	–
CN[C@H](CC(C)C)C(=O)N[C@H]1C(=O)N[C@@H](CC(N)=O)C(=O)N[C@H]2C(=O)N[C@H]3C(=O)N[C@H](C(=O)N[C@H](C(=O)O)c4cc(O)cc(O)c4-c4cc3ccc4O)[C@H](O)c3ccc(c(Cl)c3)Oc3cc2cc(c3O[C@@H]2O[C@H](CO)[C@@H](O)[C@H](O)[C@H]2O[C@H]2C[C@](C)(N)[C@H](O)[C@H](C)O2)Oc2ccc(cc2Cl)[C@H]1O [vancomycin]	–	–	–	–	no binding was observed
